In ChEMBL document CHEMBL4414566, “Cytotoxicity and Anti-inflammatory Properties of Apigenin-Derived Isolaxifolin” (J Nat Prod, 2019):
The source made the active and inactive calls. The calls are words filed in the database; no cut-off is given here.

What was measured:
[1] = test system: RAW264.7; test: Antiinflammatory activity against LPS-activated mouse RAW264.7 cells assessed as reduction in TNFalpha mRNA expression at 3.1 uM preincubated with LPS for 24 hrs followed by compound addition and measured after 24 hrs by qRT-PCR analysis; type: functional, cell-based
Outline: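 RAW 264.7 cells (DMEM, 10% FBS, 37 °C, 5% CO2) seeded at 1 × 10^5/well and held 4 h. LPS 1.0 μg/mL was added for 24 h, then medium was replaced with test agent (0.8, 1.6, 3.1 μM or 2.3, 4.6, 9.2 μM) for 24 h. TNF-α and IL-6 transcripts were quantified by real-time qPCR against GAPDH. Triplicates, mean ± SD.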

[2] = test system: RAW264.7; test: Antiinflammatory activity in mouse RAW264.7 cells assessed as reduction in LPS-induced TNFalpha production at 0.8 to 3.1 uM preincubated with LPS for 24 hrs followed by compound addition and measured after 24 hrs by ELISA; type: functional, cell-based
Outline: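 Murine RAW 264.7 macrophages, 1 × 10^5/well, 4 h settling, then LPS (1.0 μg/mL) for 24 h. Medium was swapped for test solutions (0.8–3.1 μM or 2.3–9.2 μM), or DXM 254.8 μM as positive control, for another 24 h. Secreted NO was measured by Griess assay; TNF-α and IL-6 by ELISA. Run in triplicate, mean ± SD.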

[3] = test system: RAW264.7; test: Inhibition of nitric oxide production in mouse RAW264.7 cells at 0.8 to 3.1 uM measured after 24 hrs by griess reagent based assay; type: functional, cell-based
[4] = test system: MDA-MB-231; test: Induction of mitochondrial membrane potential loss in human MDA-MB-231 cells incubated for 48 hrs by JC1 staining based flow cytometric analysis; type: functional, cell-based
Outline: (§1)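 MDA-MB-231 cells in DMEM/10% FBS exposed 48 h to 0, 8.6, 12.4 or 17.3 μM. Harvested cells stained with JC-1 for 15 min in the dark, then analysed by flow cytometry. Excitation 488 nm; green emission read at 525 nm, red at 590 nm. Output given as percent green-to-red fluorescence intensity ratio. Triplicate, mean ± SD.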

[5] = test system: MDA-MB-231; test: Induction of apoptosis in human MDA-MB-231 cells assessed as necrotic cells at 17.3 uM incubated for 48 hrs by annexin V-FITC/PI based flow cytometric analysis (Rvb= 0.74%); type: functional
[6] = test system: MDA-MB-231; test: Induction of apoptosis in human MDA-MB-231 cells assessed as late apoptotic cells at 17.3 uM incubated for 48 hrs by annexin V-FITC/PI based flow cytometric analysis (Rvb= 2.82%); type: functional
[7] = test system: MDA-MB-231; test: Induction of apoptosis in human MDA-MB-231 cells assessed as early apoptotic cells at 17.3 uM incubated for 48 hrs by annexin V-FITC/PI based flow cytometric analysis (Rvb= 0.24%); type: functional
[8] = test system: MDA-MB-231; test: Induction of apoptosis in human MDA-MB-231 cells assessed as viable cells at 17.3 uM incubated for 48 hrs by annexin V-FITC/PI based flow cytometric analysis (Rvb= 96.21%); type: functional; details: MDA-MB-231, 48 h, read-out: Activity
[9] = test system: MDA-MB-231; test: Induction of apoptosis in human MDA-MB-231 cells assessed as necrotic cells at 12.4 uM incubated for 48 hrs by annexin V-FITC/PI based flow cytometric analysis (Rvb= 0.74%); type: functional
[10] = test system: MDA-MB-231; test: Induction of apoptosis in human MDA-MB-231 cells assessed as early apoptotic cells at 12.4 uM incubated for 48 hrs by annexin V-FITC/PI based flow cytometric analysis (Rvb= 0.24%); type: functional
[11] = test system: MDA-MB-231; test: Induction of apoptosis in human MDA-MB-231 cells assessed as late apoptotic cells at 8.6 uM incubated for 48 hrs by annexin V-FITC/PI based flow cytometric analysis (Rvb= 2.82%); type: functional
[12] = test system: MDA-MB-231; test: Induction of apoptosis in human MDA-MB-231 cells assessed as early apoptotic cells at 8.6 uM incubated for 48 hrs by annexin V-FITC/PI based flow cytometric analysis (Rvb= 0.24%); type: functional
[13] = test system: MDA-MB-231; test: Induction of apoptosis in human MDA-MB-231 cells assessed as increase in nuclear chromatin condensation incubated for 48 hrs by Hoechst 33258 staining based fluorescence microscopic method; type: functional, cell-based
Outline: (§2)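 MDA-MB-231 cells were grown 24 h and treated with 8.6, 12.4 or 17.3 μM for 48 h. They were then fixed 10 min, washed three times in PBS and stained 5 min with Hoechst 33258. Nuclear condensation was imaged by fluorescence microscopy (excitation 350 nm, emission 460 nm).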

[14] = test system: MDA-MB-231; test: Induction of cell cycle arrest in human MDA-MB-231 cells assessed as accumulation of cells at G2/M phase at 17.3 uM incubated for 48 hrs by PI/RNase staining based flow cytometric analysis (reference value: 10.4%); type: functional
Outline: (§3)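 Cell-cycle analysis: MDA-MB-231 cells were preincubated 24 h, then treated with 8.6, 12.4 or 17.3 μM for 48 h. Cells were pelleted, fixed in 75% ethanol at −20 °C overnight, and stained with PI/RNase for 15 min in the dark at ambient temperature. About 10 000 cells per well were analyzed by flow cytometry for DNA content.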

[15] = test system: MDA-MB-231; test: Induction of cell cycle arrest in human MDA-MB-231 cells assessed as accumulation of cells at S phase at 17.3 uM incubated for 48 hrs by PI/RNase staining based flow cytometric analysis (reference value: 39.2%); type: functional; outline: as §3
[16] = test system: MDA-MB-231; test: Induction of cell cycle arrest in human MDA-MB-231 cells assessed as accumulation of cells at G0/G1 phase at 8.6 uM incubated for 48 hrs by PI/RNase staining based flow cytometric analysis (reference value: 50.4%); type: functional; outline: as §3
[17] = test system: HCT-116; test: Antiproliferative activity against human HCT116 cells assessed as cell viability at >34.6 uM incubated for 48 hrs by methylene blue assay relative to control; type: functional
Outline: (§4)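 MDA-MB-231, MCF-7, HepG2 and LNCaP cells were grown in DMEM; HCT-116 and LO-2 in RPMI-1640; all with 10% FBS at 37 °C, 5% CO2. Cells seeded at 1.5 × 10^5 cells/mL and incubated overnight (~12 h), then exposed to 6.2–30.9 μM or 23.1–185.0 μM (final DMSO <0.1%) for 48 h. Read by methylene blue staining; viability = Abs treated/Abs untreated × 100%, triplicate.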

[18] = test system: MCF7; test: Antiproliferative activity against human MCF7 cells assessed as cell viability at 24.2 uM incubated for 48 hrs by methylene blue assay relative to control; type: functional; details: MCF7, 48 h, read-out: Activity; outline: as §4
[19] = test system: MDA-MB-231; test: Antiproliferative activity against human MDA-MB-231 cells assessed as cell viability at 17.3 uM incubated for 48 hrs by methylene blue assay relative to control; type: functional; details: MDA-MB-231, 48 h, read-out: Activity; outline: as §4
[20] = test system: L02; test: Cytotoxicity against human LO2 cells assessed as reduction in cell viability at 6.2 to 30.9 uM incubated for 48 hrs by methylene blue assay; type: cell-based; details: l02, 48 h; outline: as §4
[21] = test system: MDA-MB-231; test: Induction in apoptosis in human MDA-MB-231 cells assessed as apoptotic cell bodies formation at 17.3 uM incubated for 48 hrs by Hoechst 33258 staining based fluorescence microscopic method; type: functional; outline: as §2
[22] = test system: MDA-MB-231; test: Induction of mitochondrial membrane potential loss in human MDA-MB-231 cells cell population with mitochondrial membrane potential collapse by measuring green fluorescence at 12.4 uM incubated for 48 hrs by JC1 staining based flow cytometric analysis (reference value: 7.96%); type: functional; outline: as §1

In the case of `CC(C)=CCc1c2c(c(O)c3c(=O)cc(-c4ccc(O)cc4)oc13)C=CC(C)(C)O2` [LAXIFOLIN], the Activity [1] is reported as “Active”, the Activity [2] is reported as “Active” and the inhibition [3] is reported as “Active”. For the same compound, the Activity [4] was “Dose-dependent effect”, the Activity [5] was 5.57% and the Activity [6] was 24.55%. The Activity [7] was 0.96%, the viability at 17.3 µM [8] was 68.9% and the Activity [9] was 1.19%. The Activity [10] was 0.58%, the Activity [11] was 9.8% and the Activity [12] was 0.87%. For the same compound, the Activity [13] was “Dose-dependent effect”, the Activity [14] was 9.87% and the Activity [15] was 26.8%. The Activity [16] was 59.5%, the Activity [17] was 20% and the viability at 24.2 µM [18] was 20%. The viability at 17.3 µM [19] was 20%, the Activity [20] was “Non-Toxic” and the Activity [21] was “Active”. The Activity [22] was 15.7%.
